Values after ≈ are worked out from the molar mass of the structure shown. Active and inactive are the calls of the source. The rule behind the calls is not given here.
Experiments:
[1] = test system: Staphylococcus aureus; experiment: Antibacterial activity against methicillin-resistant Staphylococcus aureus 15187 treated for 24 hrs followed by compound treated at 2 to 16 times MIC measured after 24 hrs by micro dilution method; type: functional; conditions: Staphylococcus aureus, 15187, 24 h
Method in brief: (§1)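 MBC taken from the same 24 h microdilution plates (Mueller Hinton broth, final inoculum 5 × 10^6 CFU mL-1, 37 °C). […] Spots were incubated 24 h and colonies counted. MBC is the lowest concentration giving a 3 log drop from the starting inoculum.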

[2] = test system: PC-3; experiment: Antiproliferative activity against human PC3 cells after 48 hrs by sulforhodamine B assay; type: functional, cell-based; conditions: PC-3, 48 h
Method in brief: (§2)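 Sulforhodamine B assay following NCI guidelines. Log-phase cells seeded at 10^4 cells/well and allowed to attach for 24 h at 37 °C, 5% CO2. Exposed 48 h to 1:10 serial dilutions, four replicate wells per condition. Fixed with 50% cold TCA for 1 h at 4 °C, stained, dye dissolved in tris buffer, OD read at 540 nm. Blank-subtracted growth expressed relative to untreated (100%) and reported as IC50.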

[3] = test system: Enterococcus; experiment: Antibacterial activity against vancomycin-resistant Enterococcus after 24 hrs by micro dilution method; type: functional
Method in brief: (§3)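 Broth microdilution in Mueller Hinton broth, two-fold serial dilutions, final 0.25 to 256 µg mL-1. Inoculum from 24 h culture in saline, set to 0.5 McFarland, diluted to a final 5 × 10^6 CFU mL-1. Plates held at 37 °C for 24 h and read by eye. MIC is the lowest concentration with no turbidity.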

[4] = test system: Staphylococcus aureus; experiment: Antibacterial activity against methicillin-resistant Staphylococcus aureus 15187 after 24 hrs by micro dilution method; type: functional; conditions: Staphylococcus aureus, 15187, 24 h; method in brief: as §3
[5] = test system: Aspergillus fumigatus; experiment: Antifungal activity against Aspergillus fumigatus LSI-II; type: functional
[6] = test system: HL-60; experiment: Antiproliferative activity against human HL60 cells after 48 hrs by sulforhodamine B assay; type: functional, cell-based; conditions: HL-60, 48 h; method in brief: as §2
[7] = test system: MOLT-4; experiment: Antiproliferative activity against human MOLT4 cells after 48 hrs by sulforhodamine B assay; type: functional, cell-based; conditions: MOLT-4, 48 h; method in brief: as §2
[8] = test system: Candida albicans; experiment: Antifungal activity against Candida albicans ATCC 90028; type: functional
[9] = test system: Staphylococcus aureus; experiment: Antibacterial activity against Staphylococcus aureus ATCC 29213 after 24 hrs by micro dilution method; type: functional; conditions: ATCC 29213, 24 h
Method in brief: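 Broth microdilution in Mueller Hinton broth. Inoculum from a 24 h culture in saline, set to 0.5 McFarland and diluted to a final 5 × 10^6 CFU mL-1. Two-fold serial dilutions, final 0.25–256 µg mL-1. Incubated 37 °C for 24 h and read visually. MIC is the lowest concentration with no turbidity.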

[10] = test system: Staphylococcus aureus; experiment: Antibacterial activity against Staphylococcus aureus ATCC 29213 treated for 24 hrs followed by compound treated at 2 to 16 times MIC measured after 24 hrs by micro dilution method; type: functional; conditions: ATCC 29213, 24 h
[11] = test system: Enterococcus; experiment: Antibacterial activity against vancomycin-resistant Enterococcus treated for 24 hrs followed by compound treated at 2 to 16 times MIC measured after 24 hrs by micro dilution method; type: functional; method in brief: as §1

SMILES | MBC [1] | IC50 [2] | MIC [3] | MIC [4] | MIC [5] | IC50 [6] | IC50 [7] | MIC [8] | MIC [9] | MBC [10] | MBC [11]
CCCCc1cc(Cl)c(O)c(-c2cc(CCCC)cc(Cl)c2O)c1 | 8 µg/mL (≈ 21.8 µM) | > 100 µM | 8 µg/mL (≈ 21.8 µM) | 8 µg/mL (≈ 21.8 µM) | inactive | 90 µM | > 100 µM | inactive | 8 µg/mL (≈ 21.8 µM) | 8 µg/mL (≈ 21.8 µM) | 16 µg/mL (≈ 43.6 µM)
C=CCc1cc(O)c(O)c(-c2cc(CC=C)cc(O)c2O)c1 | 16 µg/mL (≈ 53.6 µM) | > 100 µM | 16 µg/mL (≈ 53.6 µM) | 16 µg/mL (≈ 53.6 µM) | 64 µg/mL (≈ 215 µM) | > 100 µM | > 100 µM | 128 µg/mL (≈ 429 µM) | 8 µg/mL (≈ 26.8 µM) | 8 µg/mL (≈ 26.8 µM) | 32 µg/mL (≈ 107 µM)
O=c1[nH]cc(F)c(=O)[nH]1 [FLUOROURACIL] |  | 2.1 µM |  |  |  | 266 µM | 3.2 µM |  |  |  | 
O=C(O)c1cn(C2CC2)c2cc(N3CCNCC3)c(F)cc2c1=O [CIPROFLOXACIN] | 8 µg/mL (≈ 24.1 µM) |  | 32 µg/mL (≈ 96.6 µM) | 8 µg/mL (≈ 24.1 µM) |  |  |  |  | 0.25 µg/mL (≈ 0.754 µM) | 0.5 µg/mL (≈ 1.51 µM) | 64 µg/mL (≈ 193 µM)
C=CCc1cc(O)c(O)c(-c2cc(CC=C)cc(OC)c2O)c1 | 64 µg/mL (≈ 205 µM) | > 100 µM | 32 µg/mL (≈ 102 µM) | 16 µg/mL (≈ 51.2 µM) | inactive | > 100 µM | > 100 µM | inactive | 16 µg/mL (≈ 51.2 µM) | 16 µg/mL (≈ 51.2 µM) | 128 µg/mL (≈ 410 µM)
CCCc1cc(I)c(O)c(-c2cc(CCC)cc(I)c2O)c1 | 64 µg/mL (≈ 123 µM) | 7 µM | 64 µg/mL (≈ 123 µM) | 64 µg/mL (≈ 123 µM) | inactive | 7 µM | 18 µM | inactive | 64 µg/mL (≈ 123 µM) | 64 µg/mL (≈ 123 µM) | 64 µg/mL (≈ 123 µM)
CCCCc1cc(Br)c(O)c(-c2cc(CCCC)cc(Br)c2O)c1 | 8 µg/mL (≈ 17.5 µM) | > 100 µM | 8 µg/mL (≈ 17.5 µM) | 8 µg/mL (≈ 17.5 µM) | inactive | > 100 µM | > 100 µM | inactive | 8 µg/mL (≈ 17.5 µM) | 8 µg/mL (≈ 17.5 µM) | 16 µg/mL (≈ 35.1 µM)
C=CCc1cc(OC)c(O)c(-c2cc(CC=C)cc(OC)c2O)c1 | > 256 µg/mL | > 100 µM | > 256 µg/mL | > 256 µg/mL | 32 µg/mL (≈ 98 µM) | > 100 µM | > 100 µM | 64 µg/mL (≈ 196 µM) | > 256 µg/mL | > 256 µg/mL | > 256 µg/mL
CCCc1cc(Cl)c(O)c(-c2cc(CCC)cc(Cl)c2O)c1 | 4 µg/mL (≈ 11.8 µM) | > 100 µM | 8 µg/mL (≈ 23.6 µM) | 4 µg/mL (≈ 11.8 µM) | inactive | > 100 µM | > 100 µM | inactive | 4 µg/mL (≈ 11.8 µM) | 4 µg/mL (≈ 11.8 µM) | 8 µg/mL (≈ 23.6 µM)

Source: ChEMBL document CHEMBL1955787, “Design and synthesis of novel magnolol derivatives as potential antimicrobial and antiproliferative compounds” (Eur J Med Chem, 2012)
